These results are taken from ChEMBL document CHEMBL4814011, “Discovery of a novel class of inhaled dual pharmacology muscarinic antagonist and β2 agonist (MABA) for the treatment of chronic obstructive pulmonary disease (COPD)” (Bioorg Med Chem Lett, 2021).

SMILES strings stand for the structures. The source made the active and inactive calls. The rule behind the calls is not given here.

Chain of Beta-2 adrenergic receptor (P07550 whole entry): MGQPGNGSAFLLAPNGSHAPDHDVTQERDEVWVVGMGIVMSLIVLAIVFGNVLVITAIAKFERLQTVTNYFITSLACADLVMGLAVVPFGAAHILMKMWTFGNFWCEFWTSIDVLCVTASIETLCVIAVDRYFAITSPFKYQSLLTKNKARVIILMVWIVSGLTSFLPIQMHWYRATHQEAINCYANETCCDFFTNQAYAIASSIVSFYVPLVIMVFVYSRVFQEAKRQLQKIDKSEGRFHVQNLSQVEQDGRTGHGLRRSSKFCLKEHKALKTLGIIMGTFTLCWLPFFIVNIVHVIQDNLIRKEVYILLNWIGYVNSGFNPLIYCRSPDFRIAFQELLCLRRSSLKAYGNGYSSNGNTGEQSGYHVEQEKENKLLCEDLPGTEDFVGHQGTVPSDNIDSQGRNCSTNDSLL

The first data set concerns the target Beta-2 adrenergic receptor (Homo sapiens, UniProt P07550). As to the kind of experiment: Displacement of 125I-cyanopindolol from human adrenergic beta2 receptor.
Conditions: not given
The gist of the method: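 Radioligand binding on cloned human β2 adrenoceptor, with displacement of 125I-cyanopindolol.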
For orientation: Loss of bound radioactivity is the signal in a displacement assay; it reports binding, not function.
What is called Ki is the equilibrium dissociation constant of an inhibitor or competing ligand from its target. High values mean a looser hold on the target, low ones a stronger hold on the target. `O=C(N[C@H](c1ccccc1)c1cccc(OCCCCCCNC[C@H](O)c2ccc(O)c3[nH]c(=O)ccc23)c1)O[C@H]1CN2CCC1CC2` had an inhibitory constant (Ki) of 0.0398 nM.
The compound `O=C(NC(c1ccccc1)c1cccc(OCCCCCCCCNC[C@H](O)c2ccc(O)c3[nH]c(=O)ccc23)c1)O[C@H]1CN2CCC1CC2` (stereo partly specified) had a Ki of 0.2 nM.
`CCN(CCCNC[C@H](O)c1ccc(O)c2[nH]c(=O)ccc12)C(=O)c1ccc(COc2cccc(-c3ccc([C@@H](NC(=O)O[C@H]4CN5CCC4CC5)c4ccccc4)cc3)c2)cc1` showed an inhibition constant Ki of 0.0501 nM.
The compound `O=C(NC(c1ccccc1)c1cccc(OCCCCCCCNC[C@H](O)c2ccc(O)c3[nH]c(=O)ccc23)c1)O[C@H]1CN2CCC1CC2` (stereo partly specified) showed a Ki of 0.1 nM.
With `O=C(NC(c1ccccc1)c1cccc(OCCCCCNC[C@H](O)c2ccc(O)c3[nH]c(=O)ccc23)c1)O[C@H]1CN2CCC1CC2` (stereo partly specified), the affinity corresponds to a Ki of 0.0251 nM.
Compound `O=C(NC(c1ccccc1)c1cccc(OCCCCCCNC[C@H](O)c2ccc(O)c3[nH]c(=O)ccc23)c1)O[C@H]1CN2CCC1CC2` (stereo partly specified) showed a Ki of 0.0158 nM.

The next data set deals with beta-2 adrenergic receptor (guinea pig). As to the kind of experiment: Agonist activity at beta-2 adrenergic receptor in guinea pig trachea assessed as inhibition of histamine-induced contraction.
Conditions: not given
Usually pIC50 stands for the IC50 on a negative log10 scale, so that one unit is a factor of ten. Regarding `O=C(NC(c1ccccc1)c1cccc(OCCCCCCCCNC[C@H](O)c2ccc(O)c3[nH]c(=O)ccc23)c1)O[C@H]1CN2CCC1CC2` (stereo partly specified), the pIC50 was determined as 7.8.
Regarding `CCN(CCCNC[C@H](O)c1ccc(O)c2[nH]c(=O)ccc12)C(=O)c1ccc(COc2cccc(-c3ccc([C@@H](NC(=O)O[C@H]4CN5CCC4CC5)c4ccccc4)cc3)c2)cc1`, the pIC50 was found to be 9.5.
Same read-out and setting: next, `O=C(NC(c1ccccc1)c1cccc(OCCCCCCCNC[C@H](O)c2ccc(O)c3[nH]c(=O)ccc23)c1)O[C@H]1CN2CCC1CC2` (stereo partly specified): 8.1.
Regarding `O=C(NC(c1ccccc1)c1cccc(OCCCCCNC[C@H](O)c2ccc(O)c3[nH]c(=O)ccc23)c1)O[C@H]1CN2CCC1CC2` (stereo partly specified), the pIC50 worked out at 9.
Consider `O=C(NC(c1ccccc1)c1cccc(OCCCCCCNC[C@H](O)c2ccc(O)c3[nH]c(=O)ccc23)c1)O[C@H]1CN2CCC1CC2` (stereo partly specified), for which the pIC50 is on record as 9.8.

System in the next data set: not listed separately
The data set can be described thus: Protein binding in rat plasma. The format is ADME, cell-free. The note with it: read-out: PPB (converted).
For the compound `CCN(CCCNC[C@H](O)c1ccc(O)c2[nH]c(=O)ccc12)C(=O)c1ccc(COc2cccc(-c3ccc([C@@H](NC(=O)O[C@H]4CN5CCC4CC5)c4ccccc4)cc3)c2)cc1`, the fraction unbound was 0.06.

System in a further data set: not listed separately
The data set can be described thus: Protein binding in human plasma. The following applies: read-out: PPB (converted). The format is ADME, cell-free.
With `CCN(CCCNC[C@H](O)c1ccc(O)c2[nH]c(=O)ccc12)C(=O)c1ccc(COc2cccc(-c3ccc([C@@H](NC(=O)O[C@H]4CN5CCC4CC5)c4ccccc4)cc3)c2)cc1`, the fraction unbound is 0.04.

A further data set is filed under the species Cavia porcellus. As to the kind of experiment: Activity at muscarinic M3 and adrenergic beta2 in guinea pig trachea assessed as time taken for compound action by MABA assay.
Conditions: not given
The format is tissue-based. (Alamar Blue is a resazurin reagent that responds to reducing activity.)
Regarding `CCN(CCCNC[C@H](O)c1ccc(O)c2[nH]c(=O)ccc12)C(=O)c1ccc(COc2cccc(-c3ccc([C@@H](NC(=O)O[C@H]4CN5CCC4CC5)c4ccccc4)cc3)c2)cc1`, the TIME is greater than 3.75 h.

The data set is the same for the next values; noted with them: filed as modulator.
`O=C(NC(c1ccccc1)c1cccc(OCCCCCCCCNC[C@H](O)c2ccc(O)c3[nH]c(=O)ccc23)c1)O[C@H]1CN2CCC1CC2` (stereo partly specified): the TIME is less than 1.5 h.
`O=C(NC(c1ccccc1)c1cccc(OCCCCCCCNC[C@H](O)c2ccc(O)c3[nH]c(=O)ccc23)c1)O[C@H]1CN2CCC1CC2` (stereo partly specified): the TIME is less than 1.5 h.
Consider `O=C(NC(c1ccccc1)c1cccc(OCCCCCNC[C@H](O)c2ccc(O)c3[nH]c(=O)ccc23)c1)O[C@H]1CN2CCC1CC2` (stereo partly specified), for which the TIME is less than 0.75 h.
Consider `O=C(NC(c1ccccc1)c1cccc(OCCCCCCNC[C@H](O)c2ccc(O)c3[nH]c(=O)ccc23)c1)O[C@H]1CN2CCC1CC2` (stereo partly specified), for which the TIME was less than 2.25 h.

For another data set, the species on record is Cavia porcellus. The data set can be described thus: (§1) Antagonist activity at muscarinic M3 receptor in guinea pig trachea assessed as inhibition of carbachol-induced contraction.
Conditions: not given
The format is tissue-based. The gist of the method: (§2)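 Isolated guinea pig tracheal tissue was contracted with the muscarinic agonist carbachol, and inhibition of contraction was scored. A parallel histamine (H1) challenge, opposed only by the β2 component, was used to estimate the β2 share.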
In the case of `O=C(N[C@H](c1ccccc1)c1cccc(OCCCCCCNC[C@H](O)c2ccc(O)c3[nH]c(=O)ccc23)c1)O[C@H]1CN2CCC1CC2`, the pIC50 entry was “inactive”.

Molecular target in a further data set: not listed separately
Described as §1.
Conditions: not given
It is filed as tissue-based, Cavia porcellus. The gist of the method: as §2
With `O=C(NC(c1ccccc1)c1cccc(OCCCCCCCCNC[C@H](O)c2ccc(O)c3[nH]c(=O)ccc23)c1)O[C@H]1CN2CCC1CC2` (stereo partly specified), the pIC50 amounted to 8.7.
Same read-out and setting: next, `CCN(CCCNC[C@H](O)c1ccc(O)c2[nH]c(=O)ccc12)C(=O)c1ccc(COc2cccc(-c3ccc([C@@H](NC(=O)O[C@H]4CN5CCC4CC5)c4ccccc4)cc3)c2)cc1`: 9.5; `O=C(NC(c1ccccc1)c1cccc(OCCCCCCCNC[C@H](O)c2ccc(O)c3[nH]c(=O)ccc23)c1)O[C@H]1CN2CCC1CC2` (stereo partly specified): 9.3; `O=C(NC(c1ccccc1)c1cccc(OCCCCCNC[C@H](O)c2ccc(O)c3[nH]c(=O)ccc23)c1)O[C@H]1CN2CCC1CC2` (stereo partly specified): 8.5.
For the compound `O=C(NC(c1ccccc1)c1cccc(OCCCCCCNC[C@H](O)c2ccc(O)c3[nH]c(=O)ccc23)c1)O[C@H]1CN2CCC1CC2` (stereo partly specified), the pIC50 is given as 9.9.

Another data set deals with Muscarinic acetylcholine receptor M3 (Homo sapiens, UniProt P20309). The data set can be described thus: Displacement of [3H]-N-methylscopolamine from human muscarinic M3 receptor.
Chain of Muscarinic acetylcholine receptor M3 (P20309 whole entry): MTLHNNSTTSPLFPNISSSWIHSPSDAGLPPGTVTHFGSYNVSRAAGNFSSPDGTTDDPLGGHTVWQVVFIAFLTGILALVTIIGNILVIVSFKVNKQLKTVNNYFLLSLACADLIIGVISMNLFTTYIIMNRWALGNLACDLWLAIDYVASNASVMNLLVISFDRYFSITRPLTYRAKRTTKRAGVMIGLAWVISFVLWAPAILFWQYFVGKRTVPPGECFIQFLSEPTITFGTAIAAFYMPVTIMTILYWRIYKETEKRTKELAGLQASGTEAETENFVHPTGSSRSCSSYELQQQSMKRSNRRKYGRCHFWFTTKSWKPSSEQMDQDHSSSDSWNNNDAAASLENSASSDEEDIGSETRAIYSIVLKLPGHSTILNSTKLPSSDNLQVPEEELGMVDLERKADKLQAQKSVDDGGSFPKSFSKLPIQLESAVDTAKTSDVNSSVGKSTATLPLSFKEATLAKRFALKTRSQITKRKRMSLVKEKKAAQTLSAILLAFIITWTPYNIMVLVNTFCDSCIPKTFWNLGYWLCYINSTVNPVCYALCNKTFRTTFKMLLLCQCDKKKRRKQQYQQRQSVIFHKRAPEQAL
Conditions: not given
`O=C(NC(c1ccccc1)c1ccccc1)O[C@H]1CN2CCC1CC2` gave a Ki of 1.26 nM.
`O=C(N[C@H](c1ccccc1)c1cccc(OCCCCCCNC[C@H](O)c2ccc(O)c3[nH]c(=O)ccc23)c1)O[C@H]1CN2CCC1CC2` showed an inhibition constant Ki of 3.98 nM.
Consider `O=C(NC(c1ccccc1)c1cccc(OCCCCCCCCNC[C@H](O)c2ccc(O)c3[nH]c(=O)ccc23)c1)O[C@H]1CN2CCC1CC2` (stereo partly specified), for which the Ki is 0.158 nM.
In turn, `CCN(CCCNC[C@H](O)c1ccc(O)c2[nH]c(=O)ccc12)C(=O)c1ccc(COc2cccc(-c3ccc([C@@H](NC(=O)O[C@H]4CN5CCC4CC5)c4ccccc4)cc3)c2)cc1` had an inhibition constant Ki of 0.251 nM.
`O=C(NC(c1ccccc1)c1cccc(OCCCCCCCNC[C@H](O)c2ccc(O)c3[nH]c(=O)ccc23)c1)O[C@H]1CN2CCC1CC2` (stereo partly specified) had a Ki of 0.398 nM.
On the same count and under the same terms, next, `O=C(NC(c1ccccc1)c1cccc(OCCCCCNC[C@H](O)c2ccc(O)c3[nH]c(=O)ccc23)c1)O[C@H]1CN2CCC1CC2` (stereo partly specified): 0.398 nM; `O=C(NC(c1ccccc1)c1cccc(OCCCCCCNC[C@H](O)c2ccc(O)c3[nH]c(=O)ccc23)c1)O[C@H]1CN2CCC1CC2` (stereo partly specified): 0.316 nM.
